What was measured:
Citrobacter koseri [1] = test: In vitro minimal inhibitory concentration (MIC) in brain-heart infusion broth in the presence of hog liver esterase(1:1.5) in Citrobacter diversus 031; type: functional
In short: (§1)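 Two-fold serial broth dilution in brain-heart infusion broth. POM ester prodrugs were incubated with hog liver esterase (1:1.5) in the broth so the ester is converted in situ to the free acid. The MIC is the lowest concentration that inhibits growth.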

Escherichia coli [2] = test: In vitro minimal inhibitory concentration (MIC) in brain-heart infusion broth in the presence of hog liver esterase(1:1.5) in Escherichia coli 129; type: functional; in short: as §1
Enterobacter cloacae [3] = test: In vitro minimal inhibitory concentration (MIC) in brain-heart infusion broth in the presence of hog liver esterase(1:1.5) in […] 009; type: functional; in short: as §1
Klebsiella pneumoniae [4] = test: In vitro minimal inhibitory concentration in brain-heart infusion broth in presence of hog liver esterase(1:1.5) in Klebsiella pneumoniae 079; type: functional; in short: as §1
Morganella morganii = test: In vitro minimal inhibitory concentration (MIC) in brain-heart infusion broth in the presence of hog liver esterase(1:1.5) in Morganella morganii 001; type: functional; in short: as §1
Pseudomonas aeruginosa = test: In vitro minimal inhibitory concentration (MIC) in brain-heart infusion broth in the presence of hog liver esterase(1:1.5) in Pseudomonas aeruginosa 104; type: functional; in short: as §1
Staphylococcus aureus [5] = test: In vitro minimal inhibitory concentration (MIC) in brain-heart infusion broth in the presence of hog liver esterase(1:1.5) in Staphylococcus aureus 005; type: functional; in short: as §1
[6] = In vitro minimal inhibitory concentration (MIC) in brain-heart infusion broth in the presence of hog liver esterase(1:1.5) in Serr. marc. 095; type: functional; details: Serratia marcescens; in short: as §1
Staphylococcus aureus [7] = test: In vitro minimal inhibitory concentration (MIC) in brain-heart infusion broth in the presence of hog liver esterase(1:1.5) in Staphylococcus aureus 400; type: functional; in short: as §1
Escherichia coli [8] = test: In vitro minimal inhibitory concentration (MIC) in brain-heart infusion broth in the presence of hog liver esterase(1:1.5) in Escherichia coli 266; type: functional; in short: as §1
Klebsiella pneumoniae [9] = test: In vitro minimal inhibitory concentration (MIC) in brain-heart infusion broth in the presence of hog liver esterase(1:1.5) in Klebsiella pneumoniae 009; type: functional; in short: as §1
Streptococcus pyogenes = test: In vitro minimal inhibitory concentration (MIC) in brain-heart infusion broth in the presence of hog liver esterase(1:1.5) in Streptococcus pyogenes 203; type: functional; in short: as §1
Haemophilus influenzae = test: In vitro minimal inhibitory concentration (MIC) in brain-heart infusion broth in the presence of hog liver esterase(1:1.5) in Haemophilus influenzae 012
Citrobacter koseri [10] = test: In vitro minimal inhibitory concentration in brain-heart infusion broth in presence of hog liver esterase(1:1.5) in Citrobacter diversus 031; type: functional; in short: as §1
Klebsiella pneumoniae [11] = test: In vitro minimal inhibitory concentration in brain-heart infusion broth in the presence of hog liver esterase(1:1.5) in Klebsiella pneumoniae 079; type: functional; in short: as §1
Enterobacter cloacae [12] = test: In vitro minimal inhibitory concentration in brain-heart infusion broth in the presence of hog liver esterase(1:1.5) in […] 009; type: functional; in short: as §1

MIC (Citrobacter koseri [1]) [µg/mL] | MIC (Escherichia coli [2]) [µg/mL] | MIC (Enterobacter cloacae [3]) [µg/mL] | MIC (Klebsiella pneumoniae [4]) [µg/mL] | MIC (Morganella morganii) [µg/mL] | MIC (Pseudomonas aeruginosa) [µg/mL] | MIC (Staphylococcus aureus [5]) [µg/mL] | MIC [6] [µg/mL] | MIC (Staphylococcus aureus [7]) [µg/mL] | MIC (Escherichia coli [8]) [µg/mL] | MIC (Klebsiella pneumoniae [9]) [µg/mL] | MIC (Streptococcus pyogenes) [µg/mL] | MIC (Haemophilus influenzae) [µg/mL] | MIC (Citrobacter koseri [10]) [µg/mL] | MIC (Klebsiella pneumoniae [11]) [µg/mL] | MIC (Enterobacter cloacae [12]) [µg/mL] | SMILES
> 200 | > 200 | > 200 | > 200 | > 200 | > 200 | 100 | > 200 | > 200 | > 200 |  |  |  |  |  |  | C[C@H]1C(=O)[C@@H]2[C@H](NC(=O)OCc3ccccc3)C(=O)N2[C@H]1C(=O)OCOC(=O)C(C)(C)C
 | > 200 | > 200 |  | > 200 | > 200 | > 200 | > 200 | > 200 | > 200 |  |  |  | > 200 | > 200 |  | CC(=O)OC1[C@H](C)C(C(=O)OCOC(=O)C(C)(C)C)N2C(=O)[C@H](NC(=O)COc3ccccc3)[C@@H]12 (stereo partly drawn)
 | > 200 | 12.5 |  | < 0.39 | 200 | 25 | 25 | > 200 | 6.25 |  |  |  | 12.5 | 12.5 |  | CCN1CCN(C(=O)N[C@@H](C(=O)N[C@@H]2C(=O)N3[C@@H]2C(O)[C@H](C)[C@@H]3C(=O)OCOC(=O)C(C)(C)C)c2ccccc2)C(=O)C1=O (stereo partly drawn)
 | 0.39 | 0.39 |  | 6.25 | 3.12 | < 0.025 |  | < 0.025 | 0.1 | 0.2 | < 0.025 | 0.78 |  |  |  | C[C@@H](O)[C@H]1C(=O)N2C(C(=O)O)=C(SCCN)C[C@H]12 [THIENAMYCIN]

More lines, now with the values behind:

SMILES | MIC (Citrobacter koseri [1]) [µg/mL] | MIC (Escherichia coli [2]) [µg/mL] | MIC (Enterobacter cloacae [3]) [µg/mL] | MIC (Klebsiella pneumoniae [4]) [µg/mL] | MIC (Morganella morganii) [µg/mL] | MIC (Pseudomonas aeruginosa) [µg/mL] | MIC (Staphylococcus aureus [5]) [µg/mL] | MIC [6] [µg/mL] | MIC (Staphylococcus aureus [7]) [µg/mL] | MIC (Escherichia coli [8]) [µg/mL] | MIC (Klebsiella pneumoniae [9]) [µg/mL] | MIC (Streptococcus pyogenes) [µg/mL] | MIC (Haemophilus influenzae) [µg/mL] | MIC (Citrobacter koseri [10]) [µg/mL] | MIC (Klebsiella pneumoniae [11]) [µg/mL] | MIC (Enterobacter cloacae [12]) [µg/mL]
CC1=C(C(=O)OCOC(=O)C(C)(C)C)N2C(=O)[C@H]([C@@H](C)O)[C@H]2C1O (stereo partly drawn) |  | 6.25 | 12.5 |  | 50 | 100 | 3.12 |  | 1.56 | 6.25 | 6.25 | 0.78 | 6.25 |  |  | 
C[C@H]1C(O)[C@@H]2[C@H](NC(=O)COc3ccccc3)C(=O)N2[C@H]1C(=O)OCOC(=O)C(C)(C)C (stereo partly drawn) | > 200 | > 200 | > 200 | > 200 | > 200 | > 200 | 25 | > 200 | 50 | > 200 |  |  |  |  |  | 
N[C@@H](C(=O)N[C@@H]1C(=O)N2C(C(=O)O)=C(Cl)CS[C@H]12)c1ccccc1 [CEFACLOR ANHYDROUS] |  | 50 | > 200 |  | > 200 | > 200 | 1.56 |  | 3.12 | 3.12 | 1.56 | 0.05 | 3.12 |  |  | 
CC1(C)S[C@@H]2[C@H](NC(=O)COc3ccccc3)C(=O)N2[C@H]1C(=O)O [PENICILLIN V] | > 200 | > 200 |  |  | > 200 | > 200 | < 0.025 | > 200 | 50 | 100 | > 200 | < 0.025 | 6.25 |  | > 200 | > 200

Source: ChEMBL document CHEMBL1124946, “Cephalosporins to carbapenems: 1-oxygenated carbapenems and carbapenams” (1990)
